Biological target: B-cell lymphoma 6 protein (Homo sapiens, UniProt P41182)
Assay: Inhibition of BCOR peptide binding to human BCL6 expressed in Escherichia coli measured after 270 mins by BCOR ULight TR-FRET assay
Details: not given
Method in brief: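 Biochemical TR-FRET assay with the BTB domain of BCL6 (not full-length protein) and a short corepressor-derived peptide, measuring inhibition of their binding. The result is reported as an IC50.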

IC50 [µM] | SMILES
< 0.03 | CNC(=O)COc1cc2cc(Nc3nc(N4CCC(C(=O)N(C)C)CC4)ncc3Cl)cc(OC)c2n(C)c1=O

Tested on: not listed separately
Assay: Permeability of the compound by PAMPA
Format: ADME
Details: read-out: permeability (converted)

SMILES | Papp [nm/s]
CC(Nc1cc(=O)n(C)c2ccc(Nc3ccnc(Cl)c3C#N)cc12)c1ncco1 (centres undefined) | 10
Cn1c(=O)cc(NC(C)(C)c2ncc(C3CC3)cn2)c2cc(Nc3ccnc(Cl)c3C#N)ccc21 | 350
Cc1nnc(C(C)Nc2cc(=O)n(C)c3ccc(Nc4ccnc(Cl)c4C#N)cc23)o1 (centres undefined) | < 2
Cn1c(=O)cc(NC(C)(C)c2ncccn2)c2cc(Nc3ccnc(Cl)c3C#N)ccc21 | 18
Cc1cnc(C(C)Nc2cc(=O)n(C)c3ccc(Nc4ccnc(Cl)c4C#N)cc23)nc1 (centres undefined) | 56
CNC(=O)C(C)Nc1cc(=O)n(C)c2ccc(Nc3ccnc(Cl)c3C#N)cc12 (centres undefined) | < 2
CC(Nc1cc(=O)n(C)c2ccc(Nc3ccnc(Cl)c3C#N)cc12)c1ncn(C)n1 (centres undefined) | 18

Next, values leading:

Papp [nm/s] | SMILES
85 | CC(Nc1cc(=O)n(CC2CC2)c2ccc(Nc3ccnc(Cl)c3C#N)cc12)c1ncccn1 (centres undefined)
140 | CC(Nc1cc(=O)n(C)c2ccc(Nc3ccnc(Cl)c3C#N)cc12)c1ncc(C2CC2)cn1 (centres undefined)
210 | CC(Nc1cc(=O)n(CC2CCC2)c2ccc(Nc3ccnc(Cl)c3C#N)cc12)c1ncccn1 (centres undefined)
8 | C[C@@H](Nc1cc(=O)n(C)c2ccc(Nc3ccnc(Cl)c3C#N)cc12)c1ncccn1

Tested on: not listed separately
Assay: Plasma concentration in BALB/c mouse assessed as unbound fraction at 1 mg/kg, iv or 5 mg/kg, po
Format: ADME, organism-based
Details: not given
Method in brief: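 Unbound fraction measured by equilibrium dialysis in mouse plasma.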

fraction unbound | SMILES
0.013 | Cn1c(=O)cc(NC(C)(C)c2ncc(C3CC3)cn2)c2cc(Nc3ccnc(Cl)c3C#N)ccc21

Tested on: Mus musculus
Assay: Toxicity in BALB/c mouse at 1 mg/kg, iv or 5 mg/kg, po
Format: organism-based
Details: in vivo

SMILES | Activity
Cn1c(=O)cc(NC(C)(C)c2ncc(C3CC3)cn2)c2cc(Nc3ccnc(Cl)c3C#N)ccc21 | Non-Toxic

Reference: ChEMBL document CHEMBL5055684, “Into Deep Water: Optimizing BCL6 Inhibitors by Growing into a Solvated Pocket” (J Med Chem, 2021)
